Results reported in PMC11370551 (bioRxiv, 2024).

Columns and labels:
Type in all cases: in vivo, mouse
female WT Swiss mice [1] = assay: Safety profile and MTD in female WT Swiss mice; settings: SC
How it was run: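 A GLP-1 receptor agonist was injected subcutaneously into WT mice at 0.5 (~5 nmol), 3 (~30 nmol) or 10 mg/kg (~100 nmol) to check tolerability before the painting studies.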

Lepob/ob obese mice [2] = assay: Efficacy in obese Lepob/ob mice after SC injection
How it was run: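 Obese Lepob/ob mice (n = 6 per compound; 3 males, 3 females) got a single subcutaneous 10 mg/kg injection. Untreated non-obese C57BL/6J mice (3 males, 3 females) gave healthy baselines. Body weight was tracked as % change from Day 0. Blood glucose was read after 6 h fasting. IP glucose tolerance: 2 g/kg after 5–6 h fast. ITT: insulin 2.5 IU/kg at 240 h, AUC0–90 min, k-ITT. Analysis: two-way ANOVA and multiparametric t-tests.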

female WT Swiss mice [3] = assay: Ip-GTT in WT Swiss mice; settings: 6 days ([…]) after single SC 10 mg/kg; glucose 2 g/kg IP; naïve 21,354 ± 431
How it was run: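 Female WT Swiss mice got a single subcutaneous injection of test compound at 10 mg/kg (~25 nmol). […] AUCs were compared by non-parametric t-tests.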

Lepob/ob obese mice [4] = assay: Efficacy in obese Lepob/ob mice after IP injection; settings: single IP 10 mg/kg
How it was run: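 Obese Lepob/ob mice got a single intraperitoneal 10 mg/kg injection of test compound; the other arm of the route comparison was subcutaneous. Body weight was tracked as % change from Day 0. Fasting blood glucose was measured. Insulin response was assessed 10 days post-injection.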

In the case of Semaglutide, the “dose from which hypoglycemia was observed” value (female WT Swiss mice [1]; WT mice, doses 0.5, 3, 10 mg/kg) was no less than 0.5 mg/kg, the “MTD (maximum tolerated dose among the assessed range)” value (female WT Swiss mice [1]; female WT Swiss mice) was 10 mg/kg and the body weight loss (Lepob/ob obese mice [2]; for 3 days after single SC 10 mg/kg (~170 nmol), n = 6) was “about 8.3 ± 0.5%”. The “duration of significant body weight loss” value (Lepob/ob obese mice [2]; single SC 10 mg/kg) was 3 days, the “duration of blood glucose down-regulation” value (Lepob/ob obese mice [2]; single SC 10 mg/kg, both sexes combined) was “up to 10 days” and the “Ip-GTT AUC0–120min” value (female WT Swiss mice [3]) was 21,282 ± 795. The “duration of sustained body weight loss” value (Lepob/ob obese mice [4]) was “up to 7 days” and the “fasting blood glucose lowering after 10 days” value (Lepob/ob obese mice [4]; 240 h p.i.) was “no more efficacy”.
